PLC-gamma1 inh – blocks human PLC-gamma1 enzyme activity; P19174; purified PLC-gamma1, fluorogenic substrate, fluorescence; inhibition, % at 12.2 µM; 370,000 tested, 0.84% active; in the data active = inhibition above about 9.5%
Target sequence (P19174 whole entry, looked up): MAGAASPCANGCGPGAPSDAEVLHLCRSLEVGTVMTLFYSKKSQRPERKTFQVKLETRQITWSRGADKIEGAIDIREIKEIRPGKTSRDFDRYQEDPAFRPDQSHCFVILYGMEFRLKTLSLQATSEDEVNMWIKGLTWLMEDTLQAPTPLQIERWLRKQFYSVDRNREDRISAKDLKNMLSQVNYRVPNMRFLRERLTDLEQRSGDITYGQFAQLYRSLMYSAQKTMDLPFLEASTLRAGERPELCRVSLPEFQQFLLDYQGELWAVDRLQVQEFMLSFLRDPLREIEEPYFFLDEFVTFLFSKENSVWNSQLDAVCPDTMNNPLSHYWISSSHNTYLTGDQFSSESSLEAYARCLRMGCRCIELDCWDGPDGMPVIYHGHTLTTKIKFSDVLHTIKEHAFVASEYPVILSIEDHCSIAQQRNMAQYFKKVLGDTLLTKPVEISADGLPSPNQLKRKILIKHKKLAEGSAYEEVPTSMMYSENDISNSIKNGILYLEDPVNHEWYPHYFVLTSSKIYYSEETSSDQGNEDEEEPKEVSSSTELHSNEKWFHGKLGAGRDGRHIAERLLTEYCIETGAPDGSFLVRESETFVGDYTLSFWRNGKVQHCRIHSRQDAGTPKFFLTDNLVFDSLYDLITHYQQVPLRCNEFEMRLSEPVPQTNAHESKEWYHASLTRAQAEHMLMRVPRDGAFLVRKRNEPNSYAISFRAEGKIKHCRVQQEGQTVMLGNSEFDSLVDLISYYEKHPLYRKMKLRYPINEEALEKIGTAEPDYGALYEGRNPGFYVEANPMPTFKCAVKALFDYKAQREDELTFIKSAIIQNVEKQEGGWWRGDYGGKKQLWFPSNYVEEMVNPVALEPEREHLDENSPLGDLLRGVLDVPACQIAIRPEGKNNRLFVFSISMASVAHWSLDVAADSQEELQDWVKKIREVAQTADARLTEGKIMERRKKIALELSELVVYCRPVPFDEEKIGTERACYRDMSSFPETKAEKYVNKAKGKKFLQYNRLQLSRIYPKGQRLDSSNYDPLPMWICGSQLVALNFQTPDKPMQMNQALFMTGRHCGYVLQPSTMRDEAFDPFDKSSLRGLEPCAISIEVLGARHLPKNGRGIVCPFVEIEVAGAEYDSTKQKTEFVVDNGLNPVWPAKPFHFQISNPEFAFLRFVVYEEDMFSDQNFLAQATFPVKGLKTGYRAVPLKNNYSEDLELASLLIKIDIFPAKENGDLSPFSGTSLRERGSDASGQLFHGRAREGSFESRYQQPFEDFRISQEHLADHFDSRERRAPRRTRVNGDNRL
DDE Tn6 FP inh – inhibitors of Tn6 peptide binding to human fibrin DD(E); Fibrin DD(E) TRITC-Tn6 fluorescence polarization displacement; AID 720509; P02675; 370,000 tested, 0.21% active; inhibition, % at 8.3 µM;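 active = inhibition above a per-campaign cutoff: mean of compounds within control limits plus 3 SD, cut at about 15% in these data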
DDE Tn7 FP inh – disrupts Tn7 cyclic peptide binding to fibrin D-Dimer-E complex | 370,000 tested, 0.13% active | FP displacement of FITC-Tn7 peptide from fibrin DD(E); 0% = median of compound wells per plate | inhibition, % at 8.3 µM | P02675;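 active = inhibition above the mean of compounds falling within the control limits plus 3 SD of them, cut at about 14% in these data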
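Test system: human clot-derived fibrin DD(E) complex / Quantity: 2 µM final DD(E) protein / Incubation: 10 min plus 3 h, room temperature / Measured by: fluorescence polarization / Benchmarks: high control of 10 µM Aha-Tn7 peptide / Replicates: singlicate testing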
PLC-beta3 inh – blocks human PLC-beta3 enzyme activity. AID 720704. Q01970. Purified PLC-beta3, fluorogenic substrate, fluorescence. 370,000 tested, 0.18% active. inhibition, % at 12.2 µM; in the data active = inhibition above about 11%
ADAM10 inh – ADAM10 inhibition, QFRET primary screen. O14672. recombinant ADAM10, EDANS/DABCYL FRET peptide cleavage, 3 h. inhibition, % at 7 µM. 370,000 tested, 0.62% active. AID 720582;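 active = inhibition above a per-campaign cutoff equal to the mean of compounds falling between control-based bounds plus 3 SD, cut at about 20% in these data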
ADAM17 inh – ADAM17 inhibition, QFRET primary screen | P78536 | recombinant ADAM17, EDANS/DABCYL FRET peptide cleavage | inhibition, % at 6.95 µM | 370,000 tested, 0.83% active | AID 720648;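 active = inhibition above the mean of compounds lying between control limits plus 3 SD, set per campaign, cut at about 8.5% in these data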
ADAM10 confirm – confirmation of inhibitors of human ADAM10. shares compounds with ADAM10 inh. ADAM10 QFRET peptide cleavage, EDANS fluorescence. inhibition, % at 6.95 µM. 2,100 tested, 1% active. AID 743208;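 active = inhibition above about 20% chosen separately for each screening run, limit read from the data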
ADAM17 ctr – inhibits human ADAM17 in ADAM10 exosite counter-screen | shares compounds with ADAM10 inh | ADAM17 QFRET peptide cleavage, EDANS fluorescence | inhibition, % at 6.95 µM | 2,100 tested, 0.5% active;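 active = mean triplicate inhibition above the solvent-only control wells' mean plus 3 SD, cut at about 12% in these data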
ADAM10 counter – ADAM10 inhibition, counter-screen for ADAM17 exosite hits; 2,900 tested, 47% active; inhibition, % at 6.95 µM; recombinant ADAM10, EDANS/DABCYL FRET peptide cleavage, 3 h; shares compounds with ADAM17 inh; AID 743256;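 active = mean inhibition over the triplicate runs exceeds the activity threshold set in the earlier primary screen, cut at about 20% in these data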
ADAM17 confirm – confirmation of inhibitors of human ADAM17; shares compounds with ADAM17 inh; recombinant ADAM17, EDANS/DABCYL QFRET peptide cleavage; inhibition, % at 6.95 µM; 2,900 tested, 65% active; AID 743257;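 active = mean inhibition across replicates above the hit cutoff set in the primary screen, cut at about 8.5% in these data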
Of the large screens only hits and unclear results are named; the others gave an inactive call (follow-up assays come after a bar, where shown). Sampled rows, rich in hits. Any-hit rate of the full collection: about 2.3%.

CN(Cc1ccccc1)c1ccc(C(CC(N)=O)NC(=O)c2ccc(Br)cc2)cc1[N+](=O)[O-] (centres undefined)	ADAM10 inh 38, ADAM17 inh 15 | ADAM10 confirm inactive | ADAM17 ctr inactive | ADAM10 counter 21 | ADAM17 confirm 13
O=C(CN1CCN(S(=O)(=O)c2ccc(F)cc2)CC1)c1ccc(O)c(O)c1	none
C=CCCC(=O)N[C@H]1CC[C@@]23CCCN2C(=O)CCC[C@H]3[C@H]1CCC	none
C=CCC[C@@H](Cc1ccc(F)cc1)C(=O)OC[C@@H](NC(=O)[C@H](CC=C)CC(=O)N(CCO)Cc1ccccc1)c1ccccc1	ADAM10 inh 27.2, ADAM17 inh 11.0 | ADAM10 confirm inactive | ADAM17 ctr inactive | ADAM10 counter 36.1 | ADAM17 confirm 20.3
C[C@H]1[C@@H](OC(=O)Nc2ccccc2Cl)CC[C@@]23CCCN2C(=O)CCC[C@@H]13	none
Cc1ccc(S(=O)(=O)Nc2ccc3ccccc3c2)cc1	ADAM10 inh 24, ADAM17 inh 17 | ADAM10 confirm inactive | ADAM17 ctr inactive | ADAM10 counter inactive | ADAM17 confirm inactive
NC(=O)c1cccn1-c1ncc(C(F)(F)F)cc1Cl	none
COC(=O)[C@]12C[C@H](CC(=O)NCCCN3CCCC3=O)C(=O)N(CCc3ccc(OC)c(OC)c3)C1=C[C@H](C1CCCC1)O[C@@H]2C	none
COC(=O)C1=C(C)N(C)C(=NCc2ccc(OC)cc2)NC1c1ccccc1C(F)(F)F (centres undefined)	none
O=C(Nc1ccc(N2CCCC2)c(S(=O)(=O)Nc2cccc(C(F)(F)F)c2)c1)c1cccs1	ADAM10 inh 28, ADAM17 inh 15 | ADAM10 confirm inactive | ADAM17 ctr inactive | ADAM10 counter 42 | ADAM17 confirm 24
CCC(CC)NC(=O)O[C@H]1CC[C@@]23CCCN2C(=O)CCC[C@H]3[C@H]1C	none
CCOC(=O)CC[C@H]1CC[C@]2(CCCN(C(=O)c3ccno3)C2)O1	none
CN1CCc2c(sc3c2C(=O)NC(c2ccccc2)N3)C1 (centres undefined)	none
Cn1cccc1C(=O)Nc1ccc(Cl)c(S(=O)(=O)N2CCCCC2)c1	ADAM10 inh 39.9, ADAM17 inh 16.9 | ADAM10 confirm inactive | ADAM17 ctr inactive | ADAM10 counter inactive | ADAM17 confirm inactive
O=C(OC12CCCN(C1)/C(=C/c1cccnc1)C2)C1CCCCC1 (centres undefined)	none
COc1ccccc1N1CCN(C(=O)COc2cccc(C)c2C)CC1	none
CCCc1nc2ccccc2c(C(=O)OCC(=O)Nc2ccc(S(=O)(=O)N3CCOCC3)cc2)c1CC	ADAM10 inh 40.2, ADAM17 inh 17.5 | ADAM10 confirm inactive | ADAM17 ctr inactive | ADAM10 counter 29.8 | ADAM17 confirm 18.4
O=C(OCc1csc(Nc2ccccc2)n1)c1ccc(Cl)cc1	ADAM10 inh 23.5, ADAM17 inh 12.1 | ADAM10 confirm inactive | ADAM17 ctr inactive | ADAM10 counter 44.9 | ADAM17 confirm 18.4
Cc1ccccc1-c1cc(-c2ccccc2O)n[nH]1	ADAM10 inh 24, ADAM17 inh 11 | ADAM10 confirm inactive | ADAM17 ctr inactive | ADAM10 counter inactive | ADAM17 confirm 10.0
COc1ccc2nc(NC(=O)C3CCCN3S(=O)(=O)c3ccc(C)cc3)sc2c1 (centres undefined)	ADAM10 inh 22, ADAM17 inh 8.6 | ADAM10 confirm inactive | ADAM17 ctr inactive | ADAM10 counter inactive | ADAM17 confirm inactive
NC(=O)[C@H]1CC2(CC(c3cccc(NC(=O)COc4ccc(Cl)cc4)c3)=NO2)CN1C(=O)C(c1ccccc1)c1ccccc1 (some centres undefined)	ADAM10 inh 31, ADAM17 inh 12 | ADAM10 confirm inactive | ADAM17 ctr inactive | ADAM10 counter 30 | ADAM17 confirm 15
N#Cc1cccc(NC(=O)OCCN2C(=O)CCC23CCC(c2ccccc2)CC3)c1 (centres undefined)	none
COc1cc(NC(=O)CSc2nc3[nH]ncc3c(=O)n2-c2ccc(Cl)cc2)cc(OC)c1	ADAM10 inh 31, ADAM17 inh 12 | ADAM10 confirm inactive | ADAM17 ctr inactive | ADAM10 counter 26 | ADAM17 confirm 13
O=C(c1cccs1)N1N=C(c2ccccc2)CC1c1ccc(O)cc1 (centres undefined)	ADAM10 inh 27, ADAM17 inh 16 | ADAM10 confirm inactive | ADAM17 ctr inactive | ADAM10 counter 30 | ADAM17 confirm 21
Cc1ccc(-c2ccnc(-c3ccc(O)cc3)n2)cc1	none
Cc1ccccc1-c1noc(-c2ccc(O)cc2)n1	ADAM10 inh 33, ADAM17 inh 13 | ADAM10 confirm inactive | ADAM17 ctr inactive | ADAM10 counter inactive | ADAM17 confirm 12
Cc1ccc(NC(=O)CSc2nnc(-c3cccnc3)n2Cc2ccco2)cc1C	none
O=C(COCC(=O)Nc1cccc(C(F)(F)F)c1)Nc1cccc(C(F)(F)F)c1	ADAM10 inh 35, ADAM17 inh 15 | ADAM10 confirm inactive | ADAM17 ctr inactive | ADAM10 counter 42 | ADAM17 confirm 17
O=C(NCCc1ccccc1)OCc1cn(-c2cccc(F)c2F)nn1	none
O=C(Nc1cccc(S(=O)(=O)Nc2ccc(Cl)cc2)c1)c1cc2c(s1)CCCC2	ADAM10 inh 26.6, ADAM17 inh 15.4 | ADAM10 confirm inactive | ADAM17 ctr inactive | ADAM10 counter 45.3 | ADAM17 confirm 27.1
C[C@@H]1CN([C@H](C)CO)C(=O)c2cc(NC(=O)Nc3ccc(F)cc3)ccc2O[C@@H](C)CCCCO[C@H]1CN(C)S(=O)(=O)c1cccs1	ADAM10 inh 30, ADAM17 inh 8.9 | ADAM10 confirm inactive | ADAM17 ctr inactive | ADAM10 counter 42 | ADAM17 confirm 21
COC(=O)C1CN(Cc2cn(Cc3ccc(Cl)cc3)nn2)CCS(=O)(=O)N1Cc1ccccc1 (centres undefined)	none
